SMILES strings stand for the structures.

The pKa is the negative logarithm of the acid dissociation constant.

The series in a line: Acidity. Type of series: physicochemical. The note with it: aqueous 0.15 M KCl, with or without methanol cosolvent. The procedure, abridged:
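Potentiometric titrations in 0.15 M KCl, titrated with 0.5 M HCl and KOH over pH 2.0–12.0. Samples were ≤0.5 mg and run in triplicate. Standard deviation came from fitting all three replicates. For water-insoluble compounds, methanol was added and the apparent psKa was extrapolated to aqueous pKa by the Yasuda–Shedlovsky procedure.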
Compound `CONC(=O)c1n[nH]c2ccccc12` [Compound 1a, O-methyl indazole-3-hydroxamic acid] yielded a pKa of 8.43.

Compound `CONC(=O)c1nc2ccccc2[nH]1` [Compound 2a, O-methyl benzimidazole-2-hydroxamic acid] displayed a pKa of 7.21.

The compound `CONC(=O)c1nsc2ccccc12` [Compound 3a, O-Methyl 1,2-benzisothiazole-3-hydroxamic acid] came in with a pKa of 7.44.

On to `CONC(=O)c1nc2ccccc2s1` [Compound 4a, O-methyl benzothiazole-2-hydroxamic acid], for which the pKa turned out to be 6.34.

(Values after publication PMC7597899 (Chemical Science, 2020).)
